Assay results reported in ChEMBL document CHEMBL1150160, “New scalarane class sesterterpenes from an Indonesian sponge, Phyllospongia sp” (2002).

System: KB
Test: Cytotoxicity against human KB cells at 10 ug/mL
Type: functional
Procedure, shortened: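 KB cell growth was measured in the presence of test material at 10 μg/mL. Values are given as percent inhibition of growth.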

| SMILES | inhibition at 10 µg/mL [%] |
| --- | --- |
| CO[C@](C(=O)O[C@H]1C[C@H]2[C@]3(C)CC[C@H]4C(C)(C)CCC[C@]4(C)[C@H]3C[C@H](OC(C)=O)[C@]2(C)[C@@H](C=O)[C@@H]1C(C)=O)(c1ccccc1)C(F)(F)F | 30 |
| CC(=O)O[C@H]1C[C@@H]2[C@@]3(C)CCCC(C)(C)[C@@H]3CC[C@@]2(C)[C@@H]2C[C@H](O)[C@@H]3[C@H]([C@H](O)O[C@H]3C)[C@@]12C | 30 |
| CO[C@@H]1O[C@@H](C)[C@H]2[C@H]1[C@@]1(C)[C@@H](OC(C)=O)C[C@@H]3[C@@]4(C)CCCC(C)(C)[C@@H]4CC[C@@]3(C)[C@@H]1C[C@@H]2O | 30 |
| CC[C@@]1(C)CCC[C@]2(C)[C@H]3C[C@H](OC(C)=O)[C@]4(C)[C@H]5[C@@H](OC)O[C@@H](C)[C@@H]5[C@@H](O)C[C@H]4[C@]3(C)CC[C@@H]12 | 30 |
| CC(=O)O[C@H]1C[C@H]2[C@@](C)(CC[C@H]3C(C)(C)CCC[C@]23C)[C@@H]2C[C@H](O)[C@@H](C(C)=O)C[C@]21C | 30 |
| CC[C@@]1(C)CCC[C@]2(C)[C@H]3C[C@H](OC(C)=O)[C@]4(C)C[C@H](C(C)=O)[C@@H](O)C[C@H]4[C@]3(C)CC[C@@H]12 | 30 |
| CC(=O)O[C@H]1C[C@H]2[C@]3(C)CC[C@H]4C(C)(C)CCC[C@]4(C)[C@H]3C[C@H](OC(C)=O)[C@]2(C)[C@@H](C=O)[C@@H]1C(C)=O | 30 |
| CO[C@H]1O[C@@H](C)[C@H]2[C@H]1[C@@]1(C)[C@@H](OC(C)=O)C[C@@H]3[C@@]4(C)CCCC(C)(C)[C@@H]4CC[C@@]3(C)[C@@H]1C[C@@H]2O | 30 |
| CC[C@@]1(C)CCC[C@]2(C)[C@H]3C[C@H](OC(C)=O)[C@]4(C)[C@@H](C=O)[C@H](C(C)=O)[C@@H](O)C[C@H]4[C@]3(C)CC[C@@H]12 | 30 |
| CC[C@@]1(C)CCC[C@]2(C)[C@H]3C[C@H](OC(C)=O)[C@]4(C)[C@@H]5[C@H]([C@H](C)O[C@H]5O)[C@@H](O)C[C@H]4[C@]3(C)CC[C@@H]12 | 30 |
| CO[C@@H]1O[C@](C)(OC)[C@H]2[C@H]1[C@@]1(C)[C@@H](OC(C)=O)C[C@@H]3[C@@]4(C)CCCC(C)(C)[C@@H]4CC[C@@]3(C)[C@@H]1C[C@@H]2O | 30 |
| CO[C@@](C(=O)O[C@H]1C[C@H]2[C@]3(C)CC[C@H]4C(C)(C)CCC[C@]4(C)[C@H]3C[C@H](OC(C)=O)[C@]2(C)[C@@H](C=O)[C@@H]1C(C)=O)(c1ccccc1)C(F)(F)F | 30 |
| CC(=O)O[C@@H]1O[C@@H](C)[C@H]2[C@H]1[C@@]1(C)[C@@H](OC(C)=O)C[C@@H]3[C@@]4(C)CCCC(C)(C)[C@@H]4CC[C@@]3(C)[C@@H]1C[C@@H]2OC(C)=O | 30 |
| CC[C@@]1(C)CCC[C@]2(C)[C@H]3C[C@H](OC(C)=O)[C@]4(C)[C@H]5[C@H](OC)O[C@@H](C)[C@@H]5[C@@H](O)C[C@H]4[C@]3(C)CC[C@@H]12 | 30 |
| CC(=O)O[C@H]1C[C@@H]2[C@@]3(C)CCCC(C)(C)[C@@H]3CC[C@@]2(C)[C@@H]2C[C@H](O)[C@@H](C(C)=O)[C@H](C=O)[C@@]12C | 30 |
| CC(=O)O[C@H]1C[C@@H]2[C@@]3(C)CCCC(C)(C)[C@@H]3CC[C@@]2(C)[C@@H]2C[C@H](O)[C@@H](C(C)=O)[C@H](O)[C@@]12C | 30 |
